Measurements as given in the EternaBench riboswitch data.

Key:
[1] = test system: MS2 coat protein; experiment: apparent Kd, MS2 coat protein; higher = weaker binding; RNA-MaP array; theophylline 2 mM where present
How it was run: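 Two titrations, one without ligand and one with constant ligand, were run with SNAP-549-labelled MS2 coat protein from 0.7 or 1.5 nM, doubling to 3 µM. The targets were designs transcribed by stalled E. coli RNA polymerase on Illumina sequencing-chip clusters, in 100 mM Tris-HCl pH 7.5, 80 mM KCl, 4 mM MgCl2, BSA, DTT, yeast tRNA and Tween-20. The apparent Kd is the median of filtered per-cluster binding-curve fits, with green signal normalised to red-channel RNA signal and control-cluster median Fmax.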

[2] = test system: MS2 coat protein; experiment: apparent Kd, MS2 coat protein; higher = weaker binding; RNA-MaP array; details: designed as: ON switch for flavin mononucleotide
How it was run: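 Incubations were done at room temperature with fluorescently labeled MS2 coat protein at 1.5 nM to 3 μM and designed RNAs transcribed on an Illumina sequencing chip from sequenced DNA templates, with or without input ligand. Apparent Kd is the median of binding curves fitted for each cluster. Designs with fewer than 10 measured clusters were excluded.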

[3] = designed as: OFF switch for theophylline, no ligand
[4] = ligand present: theophylline, designed as: OFF switch for theophylline
[5] = designed as: ON switch for theophylline, no ligand
[6] = ligand present: theophylline, designed as: ON switch for theophylline

Row | Sequence | apparent Kd [1, 3] [nM] | apparent Kd [1, 4] [nM] | apparent Kd [1, 5] [nM] | apparent Kd [1, 6] [nM] | also measured
1 | AGCGACAUGCGUGAUACCAGCUACAUGAGGAUCACCCAUGUACGUCAGUAAUGACUGUGUAGCCCUUGGCAGCAUAAUGCAUGUC | 34.4 | 67.2 |  |  | 
2 | AGCGAUAUGCAUGAUACCAGCUACAUGAGGAUCACCCAUGUGCGUCAGAAAUGACUGUGUAGCCCUUGGCAGCAUAAAGCAUGUA | 45.1 | 87.2 |  |  | 
3 | AGCUCAUAGAGUGAUACCAGACUACAUGAGGAUCACCCAUGUUUCUUUUGGUUAUCAUGUGUCCCUUGGCAGCACAAGAAGAGCA | 13.4 | 114 |  |  | 
4 | AGUCUAUGAAGAGAUACCAGUGAGAGACAUAGACAUGAGGAUCACCCAUGUGACAUGAAGCACCCUUGGCAGCUCAACGAGCUCA |  |  | 42.8 | 16.1 | 
5 | AUAAAUAAAACCGAUACCAGCCUUAUACAUGAGGAUCACCCAUGUUAUGCUUCCUUUUUUGGCCCUUGGCAGCGGAAAUGGGUAA |  |  | 83.3 | 40.8 | 
6 | AUAACAUGAGGAUCACCCAUGUAAGCAGAUACCAGCUAGGAAACUAGCCCUUGGCAGCUGCAUUCCUCAUGUAGGUAUCUGCUAA | 15.8 | 62.5 |  |  | 
7 | AUAAGUAAUGUUACGUGUUUAAUUGCAGAUACCAGACUAUACGUUGUCCCUUGGCAGCUGAAUUACAUGAGGAUCACCCAUGUUG | 25.9 | 25 |  |  | 
8 | AUAUUACAUGUUAUUAUACGGUAUACUGAUACCAGUGUUUCUAUUCACCCUUGGCAGCAGCAACAUGAGGAUCACCCAUGUAUUA |  |  | 16.7 | 16.9 | 
9 | AUCGUACCUCAUGAUACCAGCAUGUGAUCAUAACAUGAGGAUCACCCAUGUAAUCAGUGAUGCCCUUGGCAGCGUAGUCGAUACA |  |  | 136 | 63 | 
10 | AUGUCGUUGAAUACAGCGGCAUGGUGUGAUACCAGAAUGAUCAAAUUCCCUUGGCAGCAUCACAUGAGGAUCACCCAUGUUAAGG |  |  | 38.3 | 52 | 
11 | AUUUACAUGGUCAUAUAUAUAUCGUCAGAUACCAGACUAGAUAUUGUCCCUUGGCAGCUGUUACAUGAGGAUCACCCAUGUUAUA | 230 | 131 |  |  | 
12 | CAAAACCUUACAGAUACCAGCACAUGAGGAUCACCCAUGUAUUGGACACUUCGCUCAUCGUGCCCUUGGCAGCUGUGGGACGAGG | 78.7 | 175 |  |  | 
13 | GACCUUGCGGGCGCCCGCAAGGUCGCGGAUACCAGCGAGGUCCAUCGCCCUUGGCAGCCGAACAUGAGGAUCACCCAUGUCGGUU |  |  | 10.9 | 11.8 | 
14 | GAUAGUUGAAGGGAUACCAGCCUGGACAUGAGGAUCACCCAUGUAGCGUGUUUGAAACUGGGCCCUUGGCAGCCCAUAUUGUGUA |  |  | 15.9 | 14.6 | 
15 | GAUAGUUGAUGGGAUACCAGCGUGCACAUGAGGAUCACCCAUGUGGUUCGUGUACGACGGCGCCCUUGGCAGCCCAUAUUGUGUA |  |  | 151 | 18.9 | 
16 | GAUGAACUAUAUGAUACCAGACAACAUGAGGAUCACCCAUGUGAAAGUCGUCCUCUGCCUGUCCCUUGGCAGCGUAUAGUUUAUC | 50.4 | 168 |  |  | 
17 | GCACGACAUGAGGAUCACCCAUGUGCAGAUACCAGUAGGAUAUCCUACCCUUGGCAGCUGAGUGGAUCCGGAGGACCAUGGGUAA |  |  | 38 | 82.6 | 
18 | GCUGUAAGUGCAGAUACCAGCAUGUUAUAUUUCUAAUGACAUGAGGAUCACCCAUGUAAAUGCCCUUGGCAGCUGCACUUACAGC |  |  | 18.9 | 18.8 | 
19 | GGGAAAGAAUGUGAUACCAGAGAACCGGUCUCCAUCAAUAUACAUGAGGAUCACCCAUGUCUCCCUUGGCAGCACCAUCAUCAAA | 23.1 | 75.8 |  |  | 
20 | GGGAAUGAACGUGAUACCAGAGAUCCGGUCUCCGUCACUCUACAUGAGGAUCACCCAUGUCUCCCUUGGCAGCACCGUCAUCGGG | 34.4 | 61 |  |  | 
21 | GGUGGGACUUGUGAUACCAGCCUAAUUCGAAUCGAAUUGCACAUGAGGAUCACCCAUGUCGGCCCUUGGCAGCAUGAGUAUUUAU |  |  | 287 | 20.4 | 
22 | GUCCUAGCGAUCGCUCGCUAGGACGCGGAUACCAGCGAGGUCCAUCGCCCUUGGCAGCCGAACAUGAGGAUCACCCAUGUCGGUA |  |  | 9.59 | 14.9 | 
23 | UAACAUGAGGAUCACCCAUGUAUAGUCGAUACCAGCUCUGUCUAGAGCCCUUGGCAGCGACACUGGUAUCCAUGGGUGUGGAUAC |  |  | 108 | 56.1 | 
24 | UAUAUUGUGAUGGAUACCAGCAGAGAAAACGUUUAUCCUAACAUGAGGAUCACCCAUGUAUGCCCUUGGCAGCUGUUGUGGUAUA |  | 44.4 |  |  | 
25 | UAUUUGGUGCGCGAGCGCUGGAUAAUUGAUACCAGUGAAGAAGAGCGCCCUUGGCAGCGAAUCCUAACAUGAGGAUCACCCAUGU |  |  | 37 | 42.1 | 
26 | UUUCUGUUACAGAAGGGAAGGAAACAUGAGGAUCACCCAUGUCCACGCCGUUUACAUUCGGCCGUUCAGGAUAUGUCAUAUUGA |  |  |  |  | apparent Kd ([2]; no ligand): 23.1 nM; apparent Kd ([2]; ligand present: flavin mononucleotide): 17 nM
